# Laboratory results taken from PubChem BioAssay AID504383 (The Scripps Research Institute Molecular Screening Center, 2011).
# Several values for one entry are separate records, joined by “and”; a condition that tells them apart may be missing. Equal values may be shown once. The whole screen tested about 2,500 compounds, of which about 1,200 (48%) were called active.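 How the source made its calls: active means mean activation above the low control average plus 3 SD, as set in the primary screen (cut at about 12% in these data); inactive means the rest.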 So high a share suggests a set chosen from earlier hits. This is one part of the list. More than one record can exist for a structure, and the calls need not agree.
# Target: Troponin I, cardiac muscle (Homo sapiens) + Troponin T, cardiac muscle (Homo sapiens) + Troponin C, slow skeletal and cardiac muscles (Homo sapiens) (UniProt P19429+P45379+P63316)
# Test: cardiac RTF calcium sensitivity activators, confirmation, biochemical, IANBD-TnC fluorescence, triplicate (AID 504383);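 further: 0% = DMSO at 0.472 mM calcium and 100% = DMSO at 2.9 mM calcium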
# Conditions: IANBD-labeled cardiac RTF, Ca2+ sensitivity fluorescence; at 7.2 µM; stronger effect = higher value; scaled from EC20 to saturating calcium; tested at EC20 calcium, 0.472 mM
# How it was run: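 System: Labelled thin filament complex | Technique: Filament fluorescence intensity | Benchmarks: Low control EC20 calcium, high control EC100 calcium | Timing: 15 min at 25 °C | Compound dosing: One dose, 7.2 µM nominal | Probe or stimulus: Ca2+ 0.472 mM, EC20 level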
row,SMILES,activation
1,O=C(CC1CCCC1)N1CCN(S(=O)(=O)c2ccccc2)CC1,3.96% (inactive)
2,Cn1cc(/C=C2\SC(=S)N(NC(=O)c3ccccc3Cl)C2=O)c2ccccc21,23.3% (active)
3,Cc1cccc(-n2c(C)cc(C=C3C(=O)c4ccccc4C3=O)c2C)c1,1.06% (inactive)
4,CCc1cccc2cc3c(N)c(C(=O)Nc4ccc(S(=O)(=O)N5CCCC5)cc4)sc3nc12,24.8% (active)
5,CC(C)=CCC/C(C)=C/Cc1c(O)ccc(C(=O)/C=C/c2ccc(O)cc2)c1O,563% (active)
6,CCCCOc1[nH]c2nc(-c3ccco3)n(Cc3ccco3)c(=N)c2c1C#N,7.26% (inactive)
7,COc1ccc(NC(=O)CSc2ccc3c4c(cccc24)C(=O)c2ccccc2-3)cc1,19.2% (active)
8,Cc1ccc(-c2nc(NC(=O)CSc3cc(C)c4ccccc4n3)ns2)cc1,4.39% (inactive)
9,CC1(C)CC2CC(C)(CN2C(=S)Nc2ccccc2F)C1 (configuration not stated),3.28% (inactive)
10,Cc1ccc(-n2nnnc2C(=Cc2ccc(N(C)C)cc2)c2nnnn2-c2ccc(C)cc2)cc1,14.4% (active)
11,COC(=O)c1ccccc1-c1c2ccc(=N)cc-2oc2cc(N)ccc12,9.11% (inactive)
12,O=C1/C(=C/c2ccc(Br)cc2)Oc2cc(O)ccc21,58.7% (active)
13,Nc1ccn([C@H]2C[C@H](O)[C@@H](CO)O2)c(=O)n1,11.1% (inactive)
14,Cn1cccc1/C=C1\CCC/C(=C\c2cccn2C)C1=O,15.9% (active)
15,O=C(Cc1nc2ccccc2[nH]c1=O)c1ccccc1,8.29% (inactive)
16,O=c1c2ccccc2nc(SCc2nc(-c3ccccc3)no2)n1-c1ccc(F)cc1,2.61% (inactive)
17,CCc1cc(C(=O)Nc2ccc(OC)nc2)sc1C,4.99% (inactive)
18,Fc1ccc(-c2nc3ccncc3[nH]2)cc1,13% (active)
19,O=C(NCc1ccccc1)C1=C[C@H](C2CC2)C[C@H](OCc2ccc(CO)cc2)O1,-0.14% (inactive)
20,Cn1nc(-c2ccccc2)c(C(=O)Nc2ccc(C(F)(F)F)cc2)c1Cl,26.2% (active)
21,CN1CC=C2C(C#N)=C(N)C(C#N)(C#N)[C@H](c3cccc(Cl)c3)C2C1 (some centres not stated),24.5% (active)
22,C/C(=N/NS(=O)(=O)c1ccccc1)c1ccc(NC(=O)C2CC2)cc1,20.7% (active)
23,Cc1cc(C)c(C#N)c(Sc2nnnn2-c2ccccc2)n1,27.6% (active)
24,CN(C)c1ccc(/C=C/C(=O)c2cc(Cl)ccc2O)cc1,5.68% (inactive)
25,Cc1ccc(NS(=O)(=O)c2ccc(C(=O)N3CCN(c4ncccn4)CC3)cc2)cc1,3.55% (inactive)

row,SMILES,activation
1,CCCCCCc1cc2cc(-c3nnc(-c4ccccc4)o3)c(=O)oc2cc1O,4.49% (inactive)
2,CC(=O)Nc1cc(C(=O)NCc2ccco2)ccc1Sc1ccc(F)cc1,69.2% (active)
3,CCC1Oc2ccc(C)cc2N(CC(=O)NCc2cccs2)C1=O (configuration not stated),-5.95% (inactive)
4,O=C(CSc1ccc(Cl)cc1)Nc1nnc(-c2cccc([N+](=O)[O-])c2)s1,-1.31% (inactive)
5,O=C(Nc1ccccc1N1CCOCC1)C1CCN(S(=O)(=O)c2ccccc2F)CC1,3.08% (inactive)
6,CCOc1ccc(C2CC(c3c(O)c4ccccc4oc3=O)=NN2c2ccccc2)cc1OC (configuration not stated),22.3% (active)
7,COC(=O)C1=NN(C(=O)c2ccc(Br)cc2)C(O)(C(C)(C)C)C1 (configuration not stated),13.4% (active)
8,COC(=O)C1=C(CSc2nc3c(cc2C#N)CN(C)CC3)OC(N)=C(C#N)C1c1ccc(F)cc1 (configuration not stated),-0.37% (inactive)
9,Cc1ccc(NC(=O)c2cc(S(=O)(=O)N3CCCCC3)ccc2N2CCOCC2)cc1S(=O)(=O)N(C)C,7.6% (inactive)
10,O=C(NCC(=O)N(CC1CCCO1)C1(C(=O)NC2CCCCC2)CCCCC1)c1ccccc1 (configuration not stated),8.78% (inactive)
11,CC(C)(C)NC(=O)[C@@H]1CN(Cc2cccnc2)CCN1C[C@@H](O)C[C@@H](Cc1ccccc1)C(=O)N[C@H]1c2ccccc2C[C@H]1O,158% (active)
12,CCn1c(Cc2ccccc2)nnc1SCC(=O)OC(C)C,11.8% (active)
13,CCN1C(=O)/C(=C\C=C2/C=CC=CN2CC)SC1=S,431% (active)
14,CCOc1ccc(C(C(=O)NC2CCCCC2)N(C(=O)Cc2cccs2)c2ccc(-n3cnnn3)c(OC)c2)cc1 (configuration not stated),3.97% (inactive)
15,Cn1cccc1/C=C1\SC(=S)N(NC(=O)c2ccccc2)C1=O,54.2% (active)
16,COc1ccccc1C(=O)Nc1ccc(OC(C)C(=O)N2CCOCC2)cc1 (configuration not stated),2020% (active)
17,COc1cc(OC)c(OC)cc1/C=C/C(=O)c1ccc(NS(=O)(=O)c2ccc(C)cc2)cc1,8.63% (inactive)
18,O=C1NC(c2cccc([N+](=O)[O-])c2)Oc2ccccc21 (configuration not stated),10.3% (inactive)
19,CN(C)c1ccc(/C=C/c2cc[n+](C)cc2)cc1,28.1% (active)
20,Cc1cc2nc3c(=O)[nH]c(=O)[nH]c3nc2c([N+](=O)[O-])c1N,2.96% (inactive)
21,O=C(NCc1cccnc1)/C(=C\c1ccc(-c2ccc(Cl)c(Cl)c2)o1)S(=O)(=O)c1ccccc1,5.91% (inactive)
22,O=C(CCc1nc2sc3c(c2c(=O)[nH]1)CCCC3)Nc1ccccc1Cl,84.3% (active)
23,COC(=O)c1c(NC(=O)c2ccnn2C)sc(C)c1C,5.98% (inactive)
24,COc1ccc(C(=O)c2sc3nc(-c4ccccc4)ccc3c2N)cc1,85.5% (active)
25,Cn1c(=O)c2c(nc(NCCNC(=O)c3ccco3)n2Cc2ccccc2Cl)n(C)c1=O,7.43% (inactive)

row,SMILES,activation
1,Cc1ccc(CN2CCN(Cc3ccc(-n4cccn4)cc3C)CC2CCO)cc1 (configuration not stated),108% (active)
2,CCOC(=O)c1cc(C#N)c(SCC(=O)c2cc(C#N)c(SC)nc2C)[nH]c1=O,15.6% (active)
3,COc1ccc(-c2c(C#N)c(N)nc3sc(C(=O)c4ccccc4)c(N)c23)cc1,-1.46% (inactive)
4,CN1CC=C2C(C#N)=C(N)C(C#N)(C#N)C(CCc3ccccc3)C2C1 (configuration not stated),46% (active)
5,COc1cc(/C=C2\CC/C(=C\c3ccc(OCCO)c(OC)c3)C2=O)ccc1OCCO,7.54% (inactive)
6,Cn1c(=O)cc(SCC(=O)NCC2COc3ccccc3O2)c2ccccc21 (configuration not stated),7.4% (inactive)
7,Cc1c(CN2CCCC(C)C2)c(O)n(CCO)c(=O)c1C#N (configuration not stated),11.9% (active)
8,CC(=O)n1c(C=Nc2ccc(Cl)cc2)c(O)c2ccccc21,10.7% (inactive)
9,CC(=O)N(C(C)=O)N1C(=O)c2cccc3c(N4CCOCC4)ccc(c23)C1=O,10.5% (inactive)
10,Oc1[nH]c2ccccc2c1N=Nc1ccccc1Cl,4.59% (inactive)
11,O=C(c1cn(-c2ccccc2)nc1-c1ccc(Br)cc1)N1CCOCC1,16.9% (active)
12,CN1CCN(CCOc2ccc(Cc3ccccc3)cc2)CC1,9.76% (inactive)
13,CC1CC(C)CN(C(=O)Cn2c(-c3nonc3N)nc3ccccc32)C1 (configuration not stated),4.8% (inactive)
14,CC(C)NC(=S)N/N=C/c1sc(N2CCCCC2)nc1-c1cccs1,11.2% (inactive)
15,CN1CCc2c(sc3nc(SCC(N)=O)n(-c4ccccc4)c(=O)c23)C1,3.18% (inactive)
16,COC(=O)c1ccc(Oc2c(F)c(F)nc(N3CCOCC3)c2F)cc1,5.29% (inactive)
17,COCCOC(=O)c1sc(=S)n(CCOC)c1N,7.49% (inactive)
18,COc1cccc(C2CC(c3ccccc3)n3ncnc3N2)c1 (configuration not stated),19.8% (active)
19,CN(C)c1ccc(/C=C/C(=O)c2cccc(Br)c2)cc1,9.43% (inactive)
20,O=C(Oc1ccc2ccc(=O)oc2c1)c1cccs1,1.63% (inactive)
21,CC1CCN(c2oc(-c3ccccc3F)nc2C#N)CC1,10.8% (inactive)
22,C[C@@H](C(=O)N1CCNCC1)n1cc(CCCN=C(N)N)nn1,107% (active)
23,C/C(N)=C(/C#N)C(=O)CSc1n[nH]c(-c2cccs2)n1,11.4% (inactive)
24,CCN(CC)c1ccc(/C=c2\sc3nc4ccccc4n3c2=O)c(O)c1,41.3% (active)
25,CC[C@@]1(O)C(=O)OCc2c1cc1n(c2=O)Cc2cc3c(CN(C)C)c(O)ccc3nc2-1,22.4% (active)

row,SMILES,activation
1,COc1ccc(-n2c(C)cc(/C=C3\SC(=S)NC3=O)c2C)cc1,8.15% (inactive)
2,CCOC(=O)c1c(C)oc2c1c(C=NCCO)c(O)c1ccccc12,4.94% (inactive)
3,COc1ccc2c(n1)Sc1nc3ccccc3nc1N2,6.52% (inactive)
4,Cc1ccccc1C(=O)NC(=S)NC1CC1,0.94% (inactive)
5,O=C(O)C1CC(O)CN1C(=O)c1ccco1 (configuration not stated),5.9% (inactive)
6,CCn1c(SCC(=O)NNC(=O)c2ccco2)nnc1-c1ccco1,-0.46% (inactive)
7,O=C(COC(=O)c1ccc(S(=O)(=O)N2CCCC2)cc1)NCc1ccco1,11.6% (active)
8,O=C1CC(c2cccc(Oc3ccccc3)c2)NC(=O)N1 (configuration not stated),6.43% (inactive)
9,Cc1ccc(NC(=O)C(OC(=O)c2ccc(F)cc2)c2ccccc2)cc1Cl (configuration not stated),8.32% (inactive)
10,Cc1ccc(Cn2nc(C)c(NC(=O)C3(C)CC3(Br)Br)c2C)cc1 (configuration not stated),17.1% (active)
11,N#C/C(=C\c1coc2ccc(O)cc2c1=O)C(=O)Nc1nc2ccccc2s1,12.6% (active)
12,N#CC1=C(N)OC2=C(CC/C2=C\c2ccccc2Cl)C1c1ccccc1Cl (configuration not stated),317% (active)
13,COc1ccc(-c2cc(C(F)(F)F)nc(S(=O)(=O)CCCC(=O)Nc3cc(C)on3)n2)cc1OC,16.4% (active)
14,CCCNC(=O)C12CCC(C)(C(=O)C1Br)C2(C)C (configuration not stated),12.4% (active)
15,CCOC(=O)c1cc2c(=O)n3ccccc3nc2n(CCOC)c1=NC(=O)c1c(-c2c(F)cccc2Cl)noc1C,8.32% (inactive)
16,Cc1ccc(NC(=S)Nc2ccc3nc(-c4ccccn4)c(-c4ccccn4)nc3c2)cc1C,15.9% (active)
17,COc1ccc(CCC(=O)N2CCc3ccccc32)cc1,6.5% (inactive)
18,CN1CCC2(CC1)C1CN(C)CC=C1C(C#N)=C(N)C2(C#N)C#N (configuration not stated),1.95% (inactive) and 33.7% (active)
19,COC(=O)CCCNC(=O)CCc1nnc(-c2ccc(-c3ccccc3)cc2)o1,10.8% (inactive)
20,C=CCN1C=CC(=CC=C(C#N)C#N)C=C1,668% (active)
21,COC(=O)[C@@H]1C[C@@]2(O)[C@H](O)[C@H](O)[C@H](O)C[C@H]2N1C/C=C/c1ccccc1,6.57% (inactive)
22,CC1=CN2C(=N)/C(=C/c3ccc([N+](=O)[O-])o3)C(=O)N=C2S1,14.5% (active)
